An excerpt weighted towards active compounds, which were near 2.3% of everything screened.
TRPC4 act – TRPC4 (mouse) channel activation | Q9QUQ5 | HEK293 TRPC4beta/mu-opioid, Fluo4 calcium fluorescence; active compounds read high | B-score at 10 µM | 310,000 tested, 0.49% active;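 active means B-score above 5 SD of library B-scores, and initial fluorescence ratio not above library mean plus 5 SD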;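 further: positive B-score marks a calcium rise read as TRPC4 activation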
Target sequence (Q9QUQ5 whole entry, looked up): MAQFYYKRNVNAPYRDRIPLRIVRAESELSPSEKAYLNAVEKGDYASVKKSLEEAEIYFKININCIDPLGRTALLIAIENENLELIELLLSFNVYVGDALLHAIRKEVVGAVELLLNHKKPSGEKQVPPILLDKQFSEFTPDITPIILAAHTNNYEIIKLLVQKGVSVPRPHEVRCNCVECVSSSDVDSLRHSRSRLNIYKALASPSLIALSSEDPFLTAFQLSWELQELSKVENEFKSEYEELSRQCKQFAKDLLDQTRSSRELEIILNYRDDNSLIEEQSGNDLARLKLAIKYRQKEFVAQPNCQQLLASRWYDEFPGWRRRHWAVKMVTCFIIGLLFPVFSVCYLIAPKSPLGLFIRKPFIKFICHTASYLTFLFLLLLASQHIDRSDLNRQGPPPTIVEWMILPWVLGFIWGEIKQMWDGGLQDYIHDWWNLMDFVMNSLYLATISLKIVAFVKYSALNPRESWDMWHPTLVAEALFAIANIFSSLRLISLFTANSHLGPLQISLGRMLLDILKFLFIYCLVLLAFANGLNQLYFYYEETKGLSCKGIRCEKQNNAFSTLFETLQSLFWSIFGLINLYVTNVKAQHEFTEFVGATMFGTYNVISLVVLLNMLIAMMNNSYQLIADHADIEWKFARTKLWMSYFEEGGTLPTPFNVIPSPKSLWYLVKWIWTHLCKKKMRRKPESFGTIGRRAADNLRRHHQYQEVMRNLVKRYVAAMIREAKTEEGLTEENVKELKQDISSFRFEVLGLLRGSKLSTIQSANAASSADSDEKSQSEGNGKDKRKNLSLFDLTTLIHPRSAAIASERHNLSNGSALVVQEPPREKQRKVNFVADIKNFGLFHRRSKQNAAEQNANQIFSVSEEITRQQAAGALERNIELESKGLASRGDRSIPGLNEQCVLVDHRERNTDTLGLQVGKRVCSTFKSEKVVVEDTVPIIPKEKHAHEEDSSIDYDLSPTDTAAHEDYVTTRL
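Material: TRPC4beta and mu-opioid receptor HEK293 stable cells | Incubation: 45 min room-temperature Fluo4 loading, 110 s read | Detection: Kinetic Fluo4 calcium fluorescence | Measure: Integrated baseline-normalised fluorescence ratio, converted to per-well B score | Benchmarks: Low control buffer alone, high control maximal DAMGO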
TRPC4 potent – allosterically enhances the mouse TRPC4 cation channel | Q9QUQ5 | HEK293 TRPC4beta/mu-opioid, DAMGO EC20, Fluo-4 Ca2+ flux; active compounds read high | B-score at 10 µM | 310,000 tested, 0.42% active | AID 2227;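 active means B-score of calcium response area above 5 SD of library B-scores, with initial fluorescence ratio within 5 SD of library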;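 further: B-score of integrated fluorescence ratio over time as area under calcium response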
TRPC6 activator – activators of mouse TRPC6 channel; B-score at 10 µM; 310,000 tested, 0.13% active; HEK293-TRPC6 membrane potential dye fluorescence; active compounds read high;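 active means B-score of the integrated fluorescence ratio above library mean plus 3 SD, and starting fluorescence ratio within library mean plus 5 SD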;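 further: higher score means more depolarization so channel activation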
TRPC4 inh – inhibitors of mouse TRPC4 channel; HEK293 TRPC4beta/mu-opioid, DAMGO-evoked Fluo4 calcium flux; active compounds read low; B-score at 10 µM; 300,000 tested, 0.39% active; AID 2247;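 active means B-score over 3 SD under the library average, no early fluorescence shift, positive overall ratio signal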
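System: stable TRPC4beta/mu-opioid receptor HEK293 cells; Dosing: single-point compound dosing; Measured by: Fluo4 Ca2+ flux fluorescence; Read-out basis: per-well B score of integrated baseline-normalized Fluo4 ratio.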
TRPC6 inhibitor – blocks the mouse TRPC6 cation channel. 310,000 tested, 1.1% active. B-score at 10 µM. AID 2553. HEK293-TRPC6, membrane potential dye, ACh-evoked depolarization; active compounds read low;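 active means B-score under library mean minus 3 SD, initial fluorescence not abnormally high, positive integrated signal ratio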;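 further: B-score derived from integrated fluorescence ratio over the kinetic read; more negative B-score means stronger inhibition of depolarization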
TRPC4 sel inh 2 – second check of whether TRPC6 inhibitors also affect mouse TRPC4; HEK293 TRPC4/MOR, membrane potential dye fluorescence; channel activated by saturating DAMGO dose; 920 tested, 42% active; shares compounds with TRPC6 inhibitor; inhibition, % at 10 µM;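 active means compounds whose fluorescence signal differed from control wells by over 3 SD, either direction, in both duplicate plates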
TRPC4 spec – selectivity of TRPC6 inhibitors: effect on mouse TRPC4; activity change, negative = inhibition, % at 10 µM; HEK293 TRPC4/mu-opioid, membrane potential fluorescence; 920 tested, 61% active; shares compounds with TRPC6 inhibitor; AID 2777;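 active means rise or fall in signal beyond 3 SD of buffer-only wells in both replicate plates, either sign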;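 further: integrated kinetic ratio of fluorescence range over baseline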
HEK293 MPD ctr 2-1 – second counter-screen for TRPC6 inhibitors: parental HEK293 cells. shares compounds with TRPC6 inhibitor. parental HEK293 membrane potential dye fluorescence; maximal acetylcholine challenge after compound addition. signal change vs control, % at 10 µM. 920 tested, 31% active;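 active means membrane potential signal moving either way by over 3 SD of the maximum-effect control, in both duplicate plates, meaning non-specific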
HEK293 MPD ctr-1 – parental HEK293 nonspecific activity of TRPC6 inhibitors; AID 2780; membrane potential signal change, % at 10 µM; 920 tested, 60% active; shares compounds with TRPC6 inhibitor; parental HEK293 membrane potential dye fluorescence;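 active means membrane potential signal shifting up or down by more than 3 SD of buffer-only wells, on both duplicate plates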
HEK293 MPD ctr-2 – counter-screen for TRPC6 modulators: effect in parental HEK293 cells | shares compounds with TRPC6 inhibitor | membrane potential dye fluorescence | membrane potential signal change, % at 10 µM | 2,400 tested, 51% active;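 active means membrane potential signal moves up or down beyond 5 SD from buffer-only wells, on both duplicate plates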
HEK293 MPD ctr 2-2 – parental HEK293 nonspecific activity of TRPC6 modulators, second screen; membrane potential dye fluorescence; after compound, maximal acetylcholine stimulation; 2,400 tested, 14% active; shares compounds with TRPC6 inhibitor; inhibition, % at 10 µM; AID 488926;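 active means membrane potential signal drops by more than 5 SD from the mean control signal, in both duplicate plates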;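 further: plate controls were acetylcholine ECmax control wells for no effect and buffer only wells for full effect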
TRPC4/MOR mod – mouse TRPC4 off-target activity of TRPC6 modulators; shares compounds with TRPC6 inhibitor; 2,400 tested, 69% active; AID 488927; HEK293 TRPC4/mu-opioid, membrane potential fluorescence; percent change from control (negative = decrease, positive = increase), % at 10 µM;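 active means membrane potential signal moved up or down beyond 5 SD of buffer control wells, in both duplicate plates, actives on both sides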;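 further: plate controls were assay buffer wells for no effect and DAMGO maximal-effect wells for full effect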
TRPC4/MOR inh 2 – mouse TRPC4 off-target activity of TRPC6 modulators, second screen; shares compounds with TRPC6 inhibitor; HEK293 TRPC4/mu-opioid, membrane potential dye fluorescence; stimulated with maximal-effect DAMGO; inhibition, % at 10 µM; 2,400 tested, 55% active; AID 488928;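 active means drop in membrane potential signal beyond 5 SD of the control wells in both duplicate plates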;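 further: TRPC4 counter screen for TRPC6 hits run under conditions tuned for TRPC6 not TRPC4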
TRPC6 block conf – confirmation of mouse TRPC6 inhibitors; shares compounds with TRPC6 inhibitor; HEK293-TRPC6, membrane potential dye, ACh-evoked depolarization; inhibition, % at 10 µM; 3,300 tested, 43% active;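 active means fluorescence ratio falls more than 5 SD below the full-stimulation control mean, in both duplicate runs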;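 further: integrated fluorescence ratio of peak minus minimum over baseline after agonist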
TRPC6 act confirm – mouse TRPC6 activator confirmation. activation, % at 10 µM. shares compounds with TRPC6 inhibitor. 2,800 tested, 11% active. HEK293-TRPC6 membrane potential dye fluorescence, FDSS;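 active means ratio signal rise beyond 5 SD above unstimulated control wells' mean, seen in both duplicate runs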;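 further: plate controls were buffer EC0 wells for no effect and acetylcholine ECmax response for full effect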
Active calls of the source: *; i = inactive; . = not tested or not shown.

SMILES	TRPC4 act	TRPC4 potent	TRPC6 activator	TRPC4 inh	TRPC6 inhibitor	HEK293 MPD ctr-2	HEK293 MPD ctr 2-2	TRPC4/MOR mod	TRPC4/MOR inh 2	TRPC6 block conf	TRPC6 act confirm	others
COCCCNc1nc2cc(OC)c(OC)cc2c2nc(-c3ccccc3)nn12	i	i	i	i	i	.	.	.	.	.	.
Cc1nc(N/N=C/c2ccccc2)nc(N(C)c2ccccc2)c1[N+](=O)[O-]	i	i	i	i	i	.	.	.	.	.	.
Fc1ccccc1-c1nc(NCCCN2CCOCC2)c2ccccc2n1	i	i	i	i	-5.1*	-272%*	i	-47%*	55%*	52%*	i
CCCCCCOC(=O)c1ccc(N)cc1	i	i	i	i	-5.5*	i	i	i	34%*	i	i
O=C(Nc1cc(C(F)(F)F)ccc1-n1cnc2ccccc21)c1ccccc1	i	i	i	i	-5.3*	106%*	i	19%*	i	47%*	.
O=C(CSc1ccc2c(c1)OCCO2)NCCc1ccc(Cl)cc1Cl	i	i	i	i	-5.4*	350%*	i	16%*	i	i	i
CN(CC#CC(O)(c1ccccc1)c1ccccc1)C(C)(C)C	i	i	i	i	-8.9*	.	.	.	.	74%*	.	TRPC4 sel inh 2=i;TRPC4 spec=6.1%*;HEK293 MPD ctr 2-1=-16%*;HEK293 MPD ctr-1=8.8%*
COc1ccc(S(=O)(=O)N2CCCCCC2)cc1Br	i	i	i	i	-6.4*	i	i	9.0%*	i	46%*	i
COC(=O)CCC(=O)Nc1nnc(C(F)(F)F)s1	i	i	i	i	i	.	.	.	.	.	.
COc1cc(/C=C(/C#N)C(=O)NC(C)c2ccccc2)cc(OC)c1O (stereo not drawn)	i	i	i	i	-5.3*	415%*	i	48%*	29%*	51%*	.
CC1(C(=O)Nc2c(F)c(F)c(F)c(F)c2F)CC1(Br)Br (stereo not drawn)	i	i	i	i	i	.	.	.	.	.	.
N#Cc1cccc(Nc2c3c(nc4ccccc24)CCC3)c1	i	i	i	i	i	.	.	.	.	.	.
C/C(=N\Nc1ccc2nncn2n1)c1ccccn1	i	i	i	i	-7.4*	.	.	.	.	84%*	i	TRPC4 sel inh 2=71%*;TRPC4 spec=-36%*;HEK293 MPD ctr 2-1=i;HEK293 MPD ctr-1=-522%*
COc1cc(CNCCc2ccc(S(N)(=O)=O)cc2)ccc1OCC(=O)NC1CCCCC1	47*	i	12*	i	-12*	i	i	i	i	i	i
Cc1ccc(NC(=O)NCCCN2CCCC2=O)cc1C	i	i	i	i	i	.	.	.	.	.	.
COc1cc(-c2noc(C)c2-c2ccc3[nH]ccc3c2)cc(OC)c1OC	i	i	i	i	i	.	.	.	.	.	.
Cc1cc(C)c(C)c(C(=O)C2OC(=O)C(C)(C)C(=O)C2(C)C)c1C (stereo not drawn)	i	i	i	i	i	.	.	.	.	.	.
O=C(Oc1ccc(F)c(F)c1)c1ccc2c(=O)n3c(nc2c1)CCC3	i	i	i	i	-5.1*	i	i	i	i	i	i
Cc1ccccc1-c1nn(-c2ccc(F)cc2F)cc1CNCC(C)O (stereo not drawn)	i	i	i	i	i	.	.	.	.	.	.
COCCNC(=O)c1ccccc1NC(=O)c1ccccc1SC	i	i	i	i	i	.	.	.	.	.	.
Cc1ccc(S(N)(=O)=O)cc1NC(=O)/C=C/c1ccc2c(c1)OCO2	i	i	i	i	i	.	.	.	.	.	.
O=C(Nc1ccc(F)c(F)c1)C1CCN(S(=O)(=O)c2cccc3nonc23)CC1	i	i	i	i	i	.	.	.	.	.	.
COCCN(C(=O)CN1CCN(S(=O)(=O)c2ccc(F)cc2)CC1)c1c(N)n(Cc2ccccc2)c(=O)[nH]c1=O	i	i	i	i	i	.	.	.	.	.	.
Cc1ccc(OCCCCCCN2CCNCC2)cc1	i	i	i	i	-6.7*	.	.	.	.	i	i	TRPC4 sel inh 2=48%*;TRPC4 spec=0.1%*;HEK293 MPD ctr 2-1=i;HEK293 MPD ctr-1=7.4%*
CCOC(=O)C1=c2s/c(=C\c3cccnc3)c(=O)n2C(N)=C(C(=O)OC)C1c1cccnc1 (stereo not drawn)	i	i	i	i	-5.1*	i	i	i	i	i	i
O=C(CCC1CCN(C(=O)c2cc(C(F)(F)F)ccc2Cl)CC1)NC1CC1	i	i	i	i	i	.	.	.	.	.	.
CCn1c(SCC(=O)Nc2ccc(N(C)C)cc2)nnc1-c1ccco1	i	i	i	i	i	.	.	.	.	.	.
COc1ccc(NC(=O)c2ccccc2Oc2ccccc2)cc1	i	i	i	i	i	.	.	.	.	.	.
Cc1cc(/C=C2\NC(=S)N(C)C2=O)ccc1N1CCCC1	49*	i	34*	i	i	i	i	132%*	i	i	33%*
COc1ccc(C(CNc2nc(-c3cccnc3)nc3ccccc23)N(C)C)cc1 (stereo not drawn)	188*	i	i	i	-7.5*	-277%*	i	-38%*	90%*	55%*	i
